Laboratory results reported in ChEMBL document CHEMBL1138619, “Autotaxin structure-activity relationships revealed through lysophosphatidylcholine analogs” (Bioorg Med Chem, 2009).

Assays:
Type in all cases: cell-based
Design in all cases: scale not given: the % may be the effect or the level left
Autotaxin (Homo sapiens) [1] = target: Autotaxin (Homo sapiens) (UniProt Q13822); assay: Activity of human autotaxin in human […] cells assessed as effect on enzyme-mediated of FS3 hydrolysis at 1 uM
Outline: (§1)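 ATX source: serum-free conditioned medium from MDA-MB-435 cells (24-30 h), with 20% ethylene glycol added, concentrated ~10-fold and exchanged into 50 mM Tris pH 7.4. Assay: FS-3 substrate 1 μM final, fatty-acid-free BSA 30 μM, Tris pH 8 buffer with Mg2+, Ca2+, K+ and NaCl. Read fluorescence at ex 485/em 538 nm every 5 min. % inhibition vs vehicle at 1 h, after no-medium background subtraction; mean ± SD, ≥3 wells.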

Autotaxin (Homo sapiens) [2] = target: Autotaxin (Homo sapiens) (UniProt Q13822); assay: Activity of human autotaxin in human […] cells assessed as effect on enzyme-mediated of FS3 hydrolysis at 10 uM; outline: as §1
Autotaxin (Homo sapiens) [3] = target: Autotaxin (Homo sapiens) (UniProt Q13822); assay: Activity of human autotaxin in human […] cells assessed as effect on enzyme-mediated of FS3 hydrolysis at 0.1 uM; outline: as §1

Row | Compound | Activity (Autotaxin (Homo sapiens) [1]) [%] | Activity (Autotaxin (Homo sapiens) [2]) [%] | Activity (Autotaxin (Homo sapiens) [3]) [%]
1 | CCCCCCCCCCC(=O)OC[C@@H](O)COP(=O)([O-])OCC[N+](C)(C)C | 101 | 85 | 101
2 | CCCCCCCCC/C=C/CCCCCCCOP(=O)([O-])NCC[N+](C)(C)C | 89 | 74 | 93
3 | CCCCCCCCCCCCCCC(=O)OC[C@@H](O)COP(=O)([O-])OCC[N+](C)(C)C | 80 | 36 | 72
4 | CCCCCCCCCCCCCCOP(=O)([O-])NCC[N+](C)(C)C | 90 | 75 | 89
5 | CCCCCCCCCCCCCCCCCCC(=O)OC[C@@H](O)COP(=O)(O)O | 74 | 36 | 89
6 | CCCCCCCCC/C=C/CCCCCCCC(=O)OC[C@@H](O)COP(=O)([O-])OCC[N+](C)(C)C | 55 | 17 | 92
7 | CCCCCCCCCCCCCCCCC(=O)OC[C@@H](O)COP(=O)([O-])OCC[N+](C)(C)C | 89 | 36 | 109
8 | CCCCCCCC/C=C\CCCCCCCCOP(=O)([O-])OCC[N+](C)(C)C | 59 | 8 | 105
9 | CCCCCCCCCCCCCCCCOP(=O)([O-])OCC[N+](C)(C)C | 113 | 92 | 114
10 | CCCCCCC(=O)OC[C@@H](O)COP(=O)([O-])OCC[N+](C)(C)C | 100 | 97 | 104
11 | CCCCCCCCC(=O)OC[C@@H](O)COP(=O)([O-])OCC[N+](C)(C)C | 81 | 101 | 94
12 | CCCCCCCCCCCCC(=O)OC[C@@H](O)COP(=O)([O-])OCC[N+](C)(C)C | 97 | 66 | 102
13 | CCCCCCCCCCCCCCCCOP(=O)([O-])NCC[N+](C)(C)C | 81 | 77 | 81
14 | CCCCCCCCC/C=C/CCCCCCCC(=O)OC[C@@H](O)COP(=O)(O)O | 23 | 2 | 90
15 | CCCCCCCC/C=C\CCCCCCCCOP(=O)(O)OCC[N+](C)(C)C | 100 | 79 | 101
16 | CCCCCCCCCCCCCCOP(=O)([O-])OCC[N+](C)(C)C | 112 | 91 | 110
17 | CCCCCCCCCCCCCCCCC(=O)OC[C@@H](O)COP(=O)(O)O | 49 | 5 | 74

Next, values leading:

Row | Activity (Autotaxin (Homo sapiens) [1]) [%] | Activity (Autotaxin (Homo sapiens) [2]) [%] | Activity (Autotaxin (Homo sapiens) [3]) [%] | Compound
18 | 85 | 76 | 98 | CCCCCCCCCCCCCCOC[C@@H](O)COP(=O)([O-])CCC[N+](C)(C)C
19 | 86 | 76 | 82 | CCCCCCCCCCCCCCCCOC[C@H](O)COP(=O)([O-])CCC[N+](C)(C)C
20 | 89 | 49 | 100 | CCCCCCCCCCCCCCCCCOC[C@@H](O)COP(=O)([O-])OCC[N+](C)(C)C
21 | 116 | 102 | 114 | CCCCCCCCCCCCCCCCCCOP(=O)([O-])OCC[N+](C)(C)C
22 | 96 | 89 | 99 | CCCCCCCCCCCCOC[C@@H](O)COP(=O)([O-])CCC[N+](C)(C)C
23 | 74 | 29 | 86 | CCCCCCCCCCCCCCCCCCOP(=O)([O-])NCC[N+](C)(C)C
24 | 96 | 89 | 97 | CCCCCCCCCCOC[C@H](O)COP(=O)([O-])CCC[N+](C)(C)C
25 | 99 | 59 | 111 | CCCCCCCCCCCCCCCCCCC(=O)OC[C@@H](O)COP(=O)([O-])OCC[N+](C)(C)C
26 | 95 | 87 | 98 | CCCCCCCCCCCCOC[C@H](O)COP(=O)([O-])CCC[N+](C)(C)C
27 | 82 | 72 | 83 | CCCCCCCCCCCCCCCCOC[C@@H](O)COP(=O)([O-])CCC[N+](C)(C)C
28 | 77 | 68 | 78 | CCCCCCCCCCCCCCCCCCOC[C@H](O)COP(=O)([O-])CCC[N+](C)(C)C
29 | 95 | 80 | 97 | CCCCCCCCCCCCCCOC[C@H](O)COP(=O)([O-])CCC[N+](C)(C)C
30 | 96 | 44 | 110 | CCCCCCCCCCCCCCCCCCP(=O)([O-])OCC[N+](C)(C)C
31 | 86 | 44 | 92 | CCCCCCCCCCCCCCCCCCCOC[C@@H](O)COP(=O)([O-])OCC[N+](C)(C)C
32 | 95 | 103 | 101 | CCCCCCCCCCOC[C@@H](O)COP(=O)([O-])CCC[N+](C)(C)C
33 | 90 | 71 | 94 | CCCCCCCCCCCCCCOP(=O)([O-])CCC[N+](C)(C)C
34 | 89 | 76 | 81 | CCCCCCCCCCCCCCCCCCOC[C@@H](O)COP(=O)([O-])CCC[N+](C)(C)C
35 | 94 | 91 | 97 | CCCCCCCCCCCCCCCCOP(=O)([O-])CCC[N+](C)(C)C
